# ChEMBL document CHEMBL4808161, “Structure-Activity Relationship Study of Amidobenzimidazole Analogues Leading to Potent and Systemically Administrable Stimulator of Interferon Gene (STING) Agonists” (J Med Chem, 2021)
# The source made the active and inactive calls. No cut-off for these calls is given here.
# Columns and labels:
# [1] = target: T1, Stimulator of interferon genes protein (Homo sapiens, UniProt Q86WV6); assay: Inhibition of [3H]-cGAMP binding to STING (unknown origin)
# [2] = target: T1, Stimulator of interferon genes protein; assay: Activation of human STING (139 to 379 residues) expressed in THP1-Blue ISG cells at 10 uM incubated for 24 hrs by quanti-blue SEAP reporter gene assay relative to control; type: cell-based; conditions: filed as activator
# In short: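 THP1-Blue-ISG cells (1 × 10⁵/well) treated for 24 h; single-concentration screen at 10 μM. SEAP ISG reporter in 20 μL supernatant read with QUANTI-Blue at 650 nm. Activation given as fold over control, averaging at least two experiments.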
# [3] = Solubility of the compound; type: physicochemical
# [4] = target: T1, Stimulator of interferon genes protein; assay: Activation of STING in human THP1-Dual cells assessed as induction of ISG signaling at 0.005 to 10 uM measured after 24 hrs by Quanti-Blue reagent based assay; type: cell-based; conditions: filed as activator, dose 0.005-10 µM
# In short: (§1)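 THP1-Dual cells (1 × 10⁵/well) treated for 24 h. Supernatant (20 μL) incubated 1 h at 37 °C with QUANTI-Blue, then absorbance read at 650 nm. Fold change calculated relative to vehicle control.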
# [5] = target: T1, Stimulator of interferon genes protein; assay: Activation of STING in human THP1-Dual cells assessed as induction of NF-KB signaling at 0.005 to 10 uM measured after 24 hrs by Quanti-Blue reagent based assay; type: cell-based; conditions: filed as activator, dose 0.005-10 µM; in short: as §1
# [6] = target: T1, Stimulator of interferon genes protein; assay: Activation of STING in human THP1-Dual cells assessed as increase in IP-10 secretion at 0.01 to 10 uM measured after 24 hrs by ELISA; type: cell-based; conditions: filed as activator, dose 0.01-10 µM
# In short: (§2)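 THP1-Dual cells seeded at 10⁵ cells/well and treated for 24 h. Human IP-10 and IFN-β in supernatant quantified by ELISA kits. Concentration (pg/mL) derived from a standard curve.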
# [7] = target: T1, Stimulator of interferon genes protein; assay: Activation of STING in human THP1-Dual cells assessed as increase in IFNbeta secretion at 10 uM measured after 24 hrs by ELISA; type: cell-based; conditions: filed as activator; in short: as §2
# [8] = target: T1, Stimulator of interferon genes protein; assay: Activation of STING in human THP1-Dual cells assessed as increase in TBK1/IRF3 phosphorylation measured after 4 hrs by Western blot analysis; type: cell-based; conditions: filed as activator, dose 3.3-30 µM
# In short: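 THP1-Dual cells (8 × 10⁵/well) treated at 3.3, 10 and 30 μM for 4 h, then lysed in SDS sample buffer and boiled. Lysates run on 10% SDS-PAGE and transferred to nitrocellulose. Blots probed for TBK1, phospho-TBK1 Ser172, IRF3, phospho-IRF3 Ser396 and GAPDH, with HRP secondaries and ECL detection.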
# [9] = system: Stimulator of interferon genes protein (Homo sapiens), Q86WV6 [UNDEFINED MUTATION]; assay: Binding affinity to human STING R232 mutant assessed as thermal stability by measuring melting temperature […] differential scanning fluorimetry (reference value: 38.75 degreeC); conditions: filed as activator
# In short: (§3)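 Thermal shift by DSF: 5 μM STING protein, 50 μM compound and 10× SYPRO Orange in 10 mM HEPES pH 7.5, 150 mM NaCl. Samples heated from 30 to 80 °C at 0.5 °C/min. Tm taken as the temperature of median fluorescence between onset and maximum; n = 3.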
# Homo sapiens [10] = organism: Homo sapiens; assay: Binding affinity to human STING H232 mutant assessed as thermal stability by measuring melting temperature […] differential scanning fluorimetry (reference value: 39.5 degreeC); conditions: filed as activator; in short: as §3
# Homo sapiens [11] = organism: Homo sapiens; assay: Binding affinity to human STING 293Q mutant assessed as thermal stability by measuring melting temperature […] differential scanning fluorimetry (reference value: 46.25 degreeC); conditions: filed as activator; in short: as §3
# [12] = system: Stimulator of interferon genes protein (Homo sapiens), Q86WV6 [R71H,G230A,R293Q]; assay: Binding affinity to human STING HAQ mutant assessed as thermal stability by measuring melting temperature […] differential scanning fluorimetry (reference value: 37.25 degreeC); conditions: filed as activator; in short: as §3
# Mus musculus = organism: Mus musculus; assay: Binding affinity to mouse STING mR231 mutant assessed as thermal stability by measuring melting temperature […] differential scanning fluorimetry (reference value: 42 degreeC); conditions: filed as activator; in short: as §3
# 4T1 [13] = assay: Antitumor activity against mouse 4T1 cells […] in orthotopic BALB/c mouse assessed as tumor regression at 10 mg/kg, iv administered on day 1,4 and 7 post inoculation; type: functional, organism-based; conditions: time 7.0 day
# In short: (§4)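 BALB/c mice bearing orthotopic 4T1 tumors (5 × 10⁵ cells in the breast fat pad; n = 5) dosed iv at 10 mg/kg on days 1, 4 and 7 once tumors reached about 50–100 mm³. Tumor volume calculated as (a × b²)/2 and, with body weight, measured twice weekly.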
# [14] = target: T2, Stimulator of interferon genes protein (Mus musculus) (UniProt Q3TBT3); assay: Activation of mouse STING expressed in RAW-Lucia ISG cells at 50 uM incubated for 24 hrs by QUANTI-Luc luciferase reporter gene assay relative to control; conditions: filed as activator
# T2 sequence (whole entry): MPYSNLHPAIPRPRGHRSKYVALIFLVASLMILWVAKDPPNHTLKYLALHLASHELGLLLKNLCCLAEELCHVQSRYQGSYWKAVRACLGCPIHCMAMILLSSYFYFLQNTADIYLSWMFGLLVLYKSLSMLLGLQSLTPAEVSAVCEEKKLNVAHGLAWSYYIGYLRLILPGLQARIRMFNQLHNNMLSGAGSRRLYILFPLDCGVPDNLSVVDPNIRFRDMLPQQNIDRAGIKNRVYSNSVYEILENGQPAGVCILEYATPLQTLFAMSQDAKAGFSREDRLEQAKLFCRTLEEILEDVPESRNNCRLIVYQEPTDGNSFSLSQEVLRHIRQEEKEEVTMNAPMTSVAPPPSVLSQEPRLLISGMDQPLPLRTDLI
# [15] = target: T1, Stimulator of interferon genes protein; assay: Activation of STING in human THP1-Dual cells assessed as induction of ISG signaling measured after 24 hrs by Quanti-Blue reagent based assay; type: cell-based; conditions: filed as activator, dose 0.005-10 µM; in short: as §1
# [16] = target: T1, Stimulator of interferon genes protein; assay: Activation of STING in human THP1-Dual cells assessed as induction of NF-KB signaling measured after 24 hrs by Quanti-Blue reagent based assay; type: cell-based; conditions: filed as activator, dose 0.005-10 µM; in short: as §1
# THP1-Dual KO-STING = assay: Effect on ISG expression in human THP1-Dual KO-STING cells at 10 uM measured after 24 hrs; type: functional, cell-based
# In short: (§5)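 Reporter cells (1 × 10⁵ cells/well) exposed to compound for 24 h at 37 °C in 5% CO₂. Secreted luciferase ISG reporter in 20 μL supernatant read by luminescence with QUANTI-Luc reagent. Activity expressed as fold change versus control.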
# 293-Dual hSTING-H232 = assay: Activation of STING H232 in human 293-Dual hSTING-H232 cells assessed as induction of ISG signaling measured after 24 hrs; type: cell-based; conditions: filed as activator, dose 0.005-10 µM; in short: as §5
# [17] = system: Stimulator of interferon genes protein (Homo sapiens), Q86WV6 [UNDEFINED MUTATION]; assay: Activation of STING H232 in human 293-Dual hSTING-R232 cells assessed as induction of ISG signaling measured after 24 hrs; type: cell-based; conditions: filed as activator, dose 0.005-10 µM; in short: as §5
# 4T1 [18] = assay: Antitumor activity against mouse 4T1 cells and CT26 cells co-inoculated in orthotopic BALB/c mouse assessed as supression of tumor growth at 10 mg/kg, iv administered on day 1,4 and 7 post inoculation; type: functional, organism-based; conditions: time 7.0 day, in the assay text read “4T1 cells inoculated” for “4T1 cells and CT26 cells co-inoculated”; in short: as §4
# RAW-Lucia ISG-KO-STING = assay: Effect on ISG expression in mouse RAW-Lucia ISG-KO-STING cells at 0.005 to 10 uM measured after 24 hrs; type: functional, cell-based; conditions: dose 0.005-10 µM; in short: as §5
# CT26 = assay: Antitumor activity against mouse CT26 cells inoculated in BALB/c mouse assessed as inhibition of tumor growth at 500 ug, IT(Intratumoral) administered on day 1,4 and 7 post inoculation; type: functional; conditions: dose 500.0 µg, time 7.0 day
# In short: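 BALB/c mice with subcutaneous CT26 tumors (5 × 10⁵ cells, right armpit; n = 6) given 500 μg intratumorally on days 1, 4 and 7 at about 50–100 mm³. Tumor volume ((a × b²)/2) and body weight measured twice weekly.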
# T1 sequence (Q86WV6 whole entry, the tested form may be a part): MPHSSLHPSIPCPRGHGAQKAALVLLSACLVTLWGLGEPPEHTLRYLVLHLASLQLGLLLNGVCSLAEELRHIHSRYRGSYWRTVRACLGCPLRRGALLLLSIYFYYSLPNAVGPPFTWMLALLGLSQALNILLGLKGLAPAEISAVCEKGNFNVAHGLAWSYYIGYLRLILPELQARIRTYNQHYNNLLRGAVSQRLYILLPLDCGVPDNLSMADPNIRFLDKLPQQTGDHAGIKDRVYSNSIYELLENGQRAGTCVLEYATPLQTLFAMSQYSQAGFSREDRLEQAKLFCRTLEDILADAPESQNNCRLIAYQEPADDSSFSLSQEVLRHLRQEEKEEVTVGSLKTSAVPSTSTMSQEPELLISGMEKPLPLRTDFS
# Sequence of Stimulator of interferon genes protein (Homo sapiens), Q86WV6 [UNDEFINED MUTATION] (Q86WV6 whole entry, looked up, stated change not applied): as the sequence (Q86WV6 whole entry, the tested form may be a part) above
# Sequence of Stimulator of interferon genes protein (Homo sapiens), Q86WV6 [R71H,G230A,R293Q] (Q86WV6 whole entry R71H/G230A/R293Q): as the sequence (Q86WV6 whole entry, the tested form may be a part) above, with R71H, G230A, R293Q counted along it
SMILES,fold change (FC) [2],Activity [6],Activity [7],Activity [8],Tm [9] [°C],Tm (Homo sapiens [10]) [°C],Tm (Homo sapiens [11]) [°C],Tm [12] [°C],Tm (Mus musculus) [°C],fold change (FC) [14],further results
CCn1nc(C)cc1C(=O)/N=c1\[nH]c2cc(C(=O)O)ccc2n1C[C@@H](O)c1ccccc1,,,,,,,,,,,IC50 [1]: 14 µM
CCn1nc(C)cc1C(=O)/N=c1\[nH]c2cc(C(N)=O)cc(OC)c2n1C/C=C/Cn1/c(=N/C(=O)c2cc(C)nn2CC)[nH]c2cc(C(N)=O)cc(OCCCN3CCOCC3)c21.Cl.Cl.Cl,26,Active,Active,Dose-Dependent Effect,48.5,50.2,49,48.8,55.5,8.11,solubility [3]: 3.23 mg/mL; Activity [4]: Active; Activity [5]: Active; Activity (4T1 [13]): Active
CCn1nc(C)cc1C(=O)/N=c1\[nH]c2cc(-c3ncn[nH]3)cc(OC)c2n1C/C=C/Cn1/c(=N/C(=O)c2cc(C)nn2CC)[nH]c2cc(C(N)=O)cc(OCCCN3CCOCC3)c21,19.2,Active,Active,Dose-Dependent Effect,45.5,46.8,46.8,45.8,52.8,3.2,Activity [15]: Dose-Dependent Effect; Activity [16]: Dose-Dependent Effect; Activity (THP1-Dual KO-STING): inactive; Activity (293-Dual hSTING-H232): Dose-Dependent Effect; Activity [17]: Dose-Dependent Effect; inhibition (4T1 [18]): Active; Activity (RAW-Lucia ISG-KO-STING): inactive; inhibition (CT26): Active
